High-throughput results (PubChem BioAssay)
miR-122 sensor: inhibitors of miR-122 in Huh7 cells. Huh7 miR-122 Renilla luciferase sensor, 48 h; neutral wells = 0, positive control = 100. activation (reporter increase), % at 12.5 µM. 340,000 tested, 0.3% active;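 active = mean replicate activation score at least 90 and every replicate individually at or above 90; inconclusive = only one of the two criteria met; inactive = neither criterion met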;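 note: higher luciferase means less miR-122 activity so hits act as miR-122 inhibitors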
E-sel inducer: induces E-selectin expression in human endothelial cells | P16581 | HUVEC E-selectin immunofluorescence imaging; normalized: neutral wells 0, TNF-alpha wells 100 | activation, % at 7.58 µM | 260,000 tested, 0.37% active;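 active = mean E-selectin-positive cell signal at least 10% of the positive control, reached in at least 60% of replicates, without over 20% cell loss; inconclusive = no rule given, readout overlaps actives, possibly toxicity-flagged; inactive = the rest, including those meeting only one limit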
Target sequence (P16581 whole entry, looked up): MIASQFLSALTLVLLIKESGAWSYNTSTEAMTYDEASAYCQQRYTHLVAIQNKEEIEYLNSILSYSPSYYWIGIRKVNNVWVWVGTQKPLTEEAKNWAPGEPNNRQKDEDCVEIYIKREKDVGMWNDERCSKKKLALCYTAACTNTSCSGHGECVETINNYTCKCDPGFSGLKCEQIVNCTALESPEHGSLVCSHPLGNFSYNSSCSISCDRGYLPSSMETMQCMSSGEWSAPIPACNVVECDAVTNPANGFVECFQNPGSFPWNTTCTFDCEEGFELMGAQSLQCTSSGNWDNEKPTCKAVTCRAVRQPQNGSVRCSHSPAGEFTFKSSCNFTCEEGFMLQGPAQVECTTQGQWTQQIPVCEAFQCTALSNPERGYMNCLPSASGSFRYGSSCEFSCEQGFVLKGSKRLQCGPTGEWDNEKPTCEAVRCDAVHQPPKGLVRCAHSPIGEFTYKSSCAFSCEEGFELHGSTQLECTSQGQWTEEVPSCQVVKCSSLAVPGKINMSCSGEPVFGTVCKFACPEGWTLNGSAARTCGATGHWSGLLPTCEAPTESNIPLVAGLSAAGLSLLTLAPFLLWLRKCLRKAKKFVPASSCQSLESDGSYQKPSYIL
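Test system: HUVEC; input: 3,000 HUVEC/well; measured by: immunofluorescence imaging; read-out: % PE-positive cells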
Cneo AK release: Cryptococcus neoformans lysis via adenylate kinase release | 360,000 tested, 0.2% active | C. neoformans lysis, adenylate kinase release luminescence, 4 h; normalised: neutral wells 0, clomiphene wells 100 | lysis activity, % at 15 µM;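 active = mean lysis activity across replicates of at least 80%, whatever share of replicates individually reach that level; inactive = mean lysis activity below 80%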
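Assay system: C. neoformans cells. Amount: yeast cell density of 5 × 10^6 cells/mL. Technique: AK luminescence. Buffer or medium: YPD. Times: static 4 h at 37 °C with compound, 1 h detection. Dosing: single-point compound dose. Read-out: lysis from increased AK signal.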
DENV2 CPE: inhibitors of DENV2 cytopathic effect. CPE inhibition, % at 9.99 µM. AID 651640. 350,000 tested, 1.7% active. DENV2-infected cells, cytopathic effect rescue, plate reader; in the data active = CPE inhibition above about 20%, passing the limit was not always enough; inconclusive = no clear call, values can overlap the other calls; tested in BHK-21 cells;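 note: 0% = median of neutral control wells and 100% = median of positive control wells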
Ecoli rRNA inh: inhibitors of bacterial rRNA selective over humanized ribosomes | 350,000 tested, 1.6% active | E. coli WT GFP vs humanized-ribosome RFP mutants, fluorescence, 24 h; hits give low values; DMSO median 0, no signal -100 | GFP signal change (wild-type ribosome), % (concentration not given with the values);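 active = significant combined selectivity score with lowered wild-type GFP, culture density cut under 30%, mutant RFP and density less affected; inactive = any of these conditions unmet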
HepG2 cytotox: HepG2 cell cytotoxicity | shares compounds with Ecoli rRNA inh | activity change, negative = cytotoxicity, unspecified at 26 µM | HepG2 viability, ATP luminescence, 72 h | 30 tested, under 10 active | AID 743480;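 active = compounds whose fitted half-maximal signal-loss concentration is at most twice their highest valid dose; inconclusive = flat curve with 30 to 70% signal loss, or poor fit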
AID977621: growth inhibition of wild-type GFP E. coli, dose response, H69 mutant RFP, cherry-pick; shares compounds with Ecoli rRNA inh; E. coli wild-type GFP strain growth, fluorescence, 24 h; activity change, negative = inhibition at 50 µM; 1,900 tested, under 10 active;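 active = Wild-type ribosome reporter drop at least double the humanized mutant ribosome reporter drop, growth loss under a set limit; inconclusive = no clear call, values can overlap the other calls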;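 note: wild-type GFP and H69 mutant RFP strains grown together 50/50 in each well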
AID977628: growth of wild-type and h24-humanized E. coli strains – h24 mutant RFP vs wild-type GFP, cherry-pick, dose response; shares compounds with Ecoli rRNA inh; E. coli WT GFP strain growth, fluorescence, 24 h; activity change, negative = inhibition at 50 µM; 1,900 tested, under 10 active;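 active = compound lowering the normal-ribosome reporter at least twice as much as the humanized-ribosome reporter, growth loss under a set limit; inconclusive = no clear call, values can overlap the other calls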;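 note: wild-type GFP and h24 humanized RFP strains co-cultured 1 to 1 per well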
* hit, by the source's call; ? = inconclusive; . = no result given; ! = repeats disagree; [ ] = remark or other dose. An excerpt weighted towards active compounds, which were near 3.1% of everything screened.

SMILES	miR-122 sensor	E-sel inducer	Cneo AK release	DENV2 CPE	Ecoli rRNA inh	AID977621	AID977628	others
C[C@@H]1CN([C@H](C)CO)C(=O)c2cc(C#CCN(C)C)cnc2O[C@H]1CN(C)Cc1ccc2c(c1)OCO2	-2[16.7 µM]	0	5	1	-3	.	.
COc1ccc(N2CCN(c3ccnc4cc(Cl)ccc34)CC2)cc1	4	0	1	-1	-2	.	.
CN(Cc1cn(C)nc1-c1cccc(Cl)c1)Cc1nccn1C	3	0	.	2	2	.	.
COc1cccc(C(=O)NC2CC3CCCC(C2)N3S(=O)(=O)c2ccccc2)c1 (stereo not drawn)	-1	1	.	-3	-31*	?	.
C[C@@H]1CCCCO[C@@H](CN(C)C)[C@H](C)CN([C@H](C)CO)C(=O)c2cc(NC(=O)CCC(F)(F)F)ccc2O1	7[16.7 µM]	0	-1	12	2	.	.
O=C(Nc1ccc(F)cc1)N1CCCCN2[C@@H](CO)[C@H](c3ccc(-c4ccncc4)cc3)[C@@H]2C1	-1[16.7 µM]	0	0	30*	-20*	-9.3	.
COc1ccc(-c2csc(NC(=O)c3ccccc3S(C)(=O)=O)n2)cc1	-7	0	.	8	-36*	-6.3	?
C[C@H]1CN([C@@H](C)CO)C(=O)Cc2cc(NC(=O)CCCCCC(=O)Nc3ccccc3N)ccc2O[C@H]1CN(C)C(=O)Nc1ccc(C(F)(F)F)cc1	0[16.7 µM]	.	1	4	4	.	.
Cc1nn(Cc2cccc(F)c2)c(C)c1NC(=O)c1c(Cl)cnn1C	.	.	.	6	-18*	-4.8	-0.98
CCN(CC(=O)Nc1cccc(S(=O)(=O)N2CCCC2)c1)CC(=O)Nc1ccccc1OC	.	2	.	.	-18*	-8.9	-17
COc1ccc(NC(=O)N(C)C[C@H]2OCCCC[C@@H](C)Oc3ccc(NS(=O)(=O)c4ccccc4)cc3C(=O)N([C@@H](C)CO)C[C@H]2C)cc1	4[16.7 µM]	0	2	17	3	.	.
CO[C@@H](CN(C)C(=O)c1ccc2c(c1)OCO2)[C@@H](C)CN([C@H](C)CO)S(=O)(=O)c1ccc(Cl)cc1	.	0	-1	17	-3	.	.
CNC[C@H]1Oc2ccc(NS(=O)(=O)c3ccc(C)cc3)cc2C(=O)N([C@H](C)CO)C[C@@H]1C	-2[16.7 µM]	1	0	?	4	.	.
CC(C)NC(=O)N(C)C[C@@H]1Oc2cc(C3=CCCC3)ccc2S(=O)(=O)N([C@@H](C)CO)C[C@@H]1C	1[16.7 µM]	-1	54	.	-2	.	.
COc1cccc(S(=O)(=O)N(C)C[C@@H]2Oc3cc(C4=CCCCC4)ccc3S(=O)(=O)N([C@H](C)CO)C[C@@H]2C)c1	-33[16.7 µM]	.	1	2	.	.	.
O=S(=O)(N/N=C\c1cccc(F)c1)c1ccccc1	14	.	1	7	17	.	.
Cc1noc(NS(=O)(=O)c2ccc(NC(=O)c3cc(-c4ccccc4Cl)nc4ccccc34)cc2)c1C	.	-1	.	-4	-24*	-15	.
CC(=O)Nc1ccc2c(c1)CC(=O)N(C)C[C@H](C)[C@@H](CN(C)C(=O)OC(C)(C)C)O2	.	.	.	.	2	.	.
COc1ccc(C2CC(c3cccs3)=Nc3ccccc3S2)cc1 (stereo not drawn)	5	.	-12	-1	-26*	-1.2	?
C[C@H](CO)N1C[C@H](C)[C@H](CN(C)C(=O)Nc2ccc(F)cc2)Oc2c(NC(=O)Nc3ccccc3)cccc2C1=O	6[16.7 µM]	0	-1	?	-23*	-8.6	?
C[C@H](CO)N1C[C@H](C)[C@@H](CN(C)C(=O)CN(C)C)Oc2cc(-c3cccnc3)ccc2S1(=O)=O	-3[16.7 µM]	0	1	7	6	.	.
COC(=O)c1sc(-c2ccc(C(C)(C)C)cc2)cc1NC(=O)c1ccccc1C(=O)O	.	0	.	1	-17*	-21	.
O=[N+]([O-])c1ccc(-[n+]2nc(-c3ccccc3)nn2-c2ccccc2)cc1	.	0	1	-3	-22*	.	?
C[C@@H]1CCCCO[C@H](CN(C)S(=O)(=O)c2ccccc2)[C@H](C)CN([C@@H](C)CO)C(=O)c2cc(NS(=O)(=O)c3cn(C)cn3)ccc2O1	6[16.7 µM]	.	0	-2	-5	.	.
CN(C)CCCN(C(=O)CCSc1ccccc1)c1nc2cc3c(cc2s1)OCO3	-20	.	0	-3	-31*	-5.2	-3.8
SMILES	miR-122 sensor	E-sel inducer	Cneo AK release	DENV2 CPE	Ecoli rRNA inh	AID977621	AID977628	others
COc1ccc(OC)c(C=C2CCc3ccccc3C2=O)c1	19	0	2	-3	-25	.	.
O=C(C[C@H]1C=C[C@H](NC(=O)c2ccncc2)[C@@H](CO)O1)NCc1ccncn1	.	-1	.	7	3	.	.
COc1ccccc1C1CCN(Cc2cccc([N+](=O)[O-])c2)CC1	.	.	.	8	-24*	.	?
Cc1ccc(C)c(OCc2cc(C(=O)N3CC[C@@H]4CCCC[C@H]4C3)no2)c1	-10	1	2	4	15	.	.
O=S(=O)(Nc1ccccc1N1CCCCC1)c1cccs1	-3	0	-6	2	-33*	-4.5	-8.4
Cc1ccc(S(=O)(=O)N2CC[C@H]3[C@H](CO)Nc4ccc(Br)cc4[C@H]32)cc1	-7[16.7 µM]	-1	56	3	-25*	.	?	HepG2 cytotox=24
COc1ccccc1C(=O)Nc1cccc2cccnc12	.	.	-1	-4	-30*	-8.4	.
CC(C)NC(=O)N(C)C[C@@H]1Oc2ccc(NS(C)(=O)=O)cc2CC(=O)N(C)C[C@H]1C	.	.	.	.	3	.	.
Cc1ccc(S(=O)(=O)N(C)C[C@@H]2Oc3ccc(NS(=O)(=O)c4cn(C)cn4)cc3CC(=O)N([C@@H](C)CO)C[C@H]2C)cc1	1[16.7 µM]	0	.	.	1	.	.
O=C1NCCOCn2nncc2CC[C@H]1Cc1ccccc1	.	.	.	.	3	.	.
C[C@@H]1CN([C@@H](C)CO)C(=O)CCCn2nncc2CO[C@H]1CN(C)C(=O)Nc1cccc(C(F)(F)F)c1	-5[16.7 µM]	0	2	-2	-17*	.	?
